Data taken from paper PMC11720871 (Results in chemistry, 2024).
Like-named read-outs stand apart in the source and are kept apart here.

Columns and labels:
[1] = tested on: p-MLKL in MDA-MB-231 VIM RFP cells; experiment: Western blot analysis of p-MLKL; type: cell-based, human; conditions: complex 20 μM and/or BBC 50 μM, 24 h; relative to GAPDH
In short: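 Cells were plated at 1 × 10^6 cells/mL in 6-well plates and treated 24 h with 20 μM complex and/or 50 μM BBC. RIPA lysates were BCA-normalised, and equal protein was run on 10% SDS-PAGE (100 V, 2 h) and transferred to nitrocellulose (60 V, 90 min). After TBS blocking for 30 min, p-MLKL and GAPDH primaries were applied overnight at 4 °C, then Alexa Fluor Plus 488 secondary for 1 h at RT. Band densitometry was expressed relative to GAPDH.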

MCF-10A cells = experiment: CCK-8 viability assay, non-cancer cells; type: cell-based, human; conditions: read-out: IC50 Non-cancer MCF-10A
MDA-MB-231 VIM RFP cells [2] = experiment: Cell cycle analysis by flow cytometry; type: cell-based, human; conditions: complex 20 μM and/or BBC 50 μM, 24 h
In short: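 Cells were plated at 1 × 10^6 cells/mL in 6-well plates and treated 24 h with 20 μM complex and/or 50 μM BBC. They were washed in PBS, fixed in ice-cold 70% EtOH at 4 °C for 2 h, washed again and stained with DAPI. Flow cytometry read at 450/50 nm, and G1, S and G2 fractions were gated. Triplicate; mean + std. err.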

[3] = tested on: Caspase 3/7 in MDA-MB-231 VIM RFP cells; experiment: Caspase-Glo 3/7 luminescence assay; type: cell-based, human; conditions: complex 20 μM and/or BBC 50 μM, 24 h
In short: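 Cells were seeded at 1.5 × 10^4 cells/well and treated for 24 h with 20 μM complex and/or 50 μM BBC. Caspase-Glo 3/7 reagent was added and luminescence read. Mean ± SE, n = 3.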

MDA-MB-231 VIM RFP cells [4] = experiment: CCK-8 viability assay, cancer cells; type: cell-based, human; conditions: read-out: IC50 Cancer MDA-MB-231 VIM RFP
In short: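 MDA-MB-231 VIM RFP cells were grown in EMEM with 10% FBS, 0.01 mg ml−1 insulin, 10 μg ml−1 blasticidin S and 1% pen/strep at 37 °C, 5% CO2. Cells were seeded at 1.5 × 10^4 cells/well and exposed to 0–100 μM test compound, alone or with a fixed 50 μM BBC, for 24, 48 or 72 h. WST-8 (CCK-8) absorbance was read at 450 nm, and IC50 was taken from concentration–viability curves.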

[5] = tested on: human cervical cancer HeLa cells; conditions: cited from earlier work
[6] = tested on: breast cancer MCF-7 cells; conditions: single agent; cited from earlier work
[7] = tested on: non-cancer human prostate epithelial cells; conditions: berberine 10–100 μM; cited from earlier work
pregnant rats = conditions: high dose (500–600 times more than human dosage); cited from earlier work
BT549 cells = conditions: 48 h of treatment; cited from earlier work
MDA-MB-231 cells = conditions: 48 h of treatment; cited from earlier work
[8] = tested on: prostate cancer PC3 cells; conditions: cited from earlier work

Q: With `COc1ccc2cc3[n+](cc2c1OC)CCc1cc2c(cc1-3)OCO2` [Berberine chloride (BBC), berberine chloride] as the molecule, how does the “p-MLKL level, western blot” value [1] read?
A: low level of p-MLKL

Q: What about the IC50 (MCF-10A cells; Homo sapiens, MCF-10A, 24 h) of the same molecule?
A: > 100 µM

Q: What about the IC50 (MCF-10A cells; Homo sapiens, MCF-10A, 48 h) of the same molecule?
A: > 100 µM

Q: And the IC50 (MCF-10A cells; Homo sapiens, MCF-10A, 72 h)?
A: 92.3 ± 1.4 µM

Q: And the “Fraction of cells in G2 phase” value (MDA-MB-231 VIM RFP cells [2])?
A: 33.8%

Q: And the “Caspase 3/7 activity (luminescence)” value [3]?
A: activation in caspase 3/7

Q: What about the IC50 (MDA-MB-231 VIM RFP cells [4]; Homo sapiens, MDA-MB-231, 24 h) of the same molecule?
A: 48.3 ± 2.4 µM

Q: What about the IC50 (MDA-MB-231 VIM RFP cells [4]; Homo sapiens, MDA-MB-231, 48 h) of the same molecule?
A: 31.8 ± 2.6 µM

Q: What about the IC50 (MDA-MB-231 VIM RFP cells [4]; Homo sapiens, MDA-MB-231, 72 h) of the same molecule?
A: 25.6 ± 1.9 µM

Q: Which results are given for `COc1ccc2cc3[n+](cc2c1OC)CCc1cc2c(cc1-3)OCO2` [berberine]?
A: Enhancement of toxicity of berberine when combined with cisplatin ([5]; berberine 50 μg/mL combined with 5 μM of cisplatin): around 54%; Cytotoxic effect ([5]; dose of 50 μg/mL): significant cytotoxic effect; IC50 [6]: 52.2 ± 1.59 µM; Cytotoxic effect [7]: did not show a significant cytotoxic effect; Reproductive toxicity (pregnant rats): no significant reproductive toxicity; IC50 (BT549 cells): 16.575 ± 1.219 µg/mL; IC50 (MDA-MB-231 cells): 18.525 ± 6.139 µg/mL; Cell cycle arrest ([8]; 10 μM): induced G0/G1 cell cycle arrest; Cell cycle arrest ([8]; 50 μM): inhibited the cell cycle at G2/M phase

Q: What does the source list for `N.N.[Cl][Pt][Cl]` [Cisplatin]?
A: IC50 (MCF-10A cells; 24 h incubation, CCK-8): 41.2 ± 1.9 µM; IC50 (MCF-10A cells; 48 h incubation, CCK-8): 34.2 ± 2.7 µM; IC50 [6]: 49.5 ± 1.62 µM; IC50 (MDA-MB-231 VIM RFP cells [4]; 24 h incubation, CCK-8): 28.1 ± 2.4 µM; IC50 (MDA-MB-231 VIM RFP cells [4]; 48 h incubation, CCK-8): 24.7 ± 2.6 µM; IC50 (MDA-MB-231 VIM RFP cells [4]; 72 h incubation, CCK-8): 22.2 ± 1.8 µM
